Assay results reported in ChEMBL document CHEMBL1130191 (J Med Chem, 1997).
pIC50: −log10 of the molar value. Values after ≈ are worked out from the molar mass of the structure shown.

How the values were obtained:
P388 [1] = assay: Inhibition of P388 Leukemia cell proliferation; format: functional, cell-based; settings: Mus musculus
In short: (§1)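 P388 murine leukemia cells exposed to a range of drug concentrations for 96 h at 37 °C; viability scored by neutral red staining; IC50 is the concentration giving 50% growth inhibition.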

[2] = system: DNA topoisomerase II (Bos taurus); assay: Inhibition of calf thymus Topoisomerase-2
Bacillus cereus = assay: Antimicrobial activity against Bacillus cereus; format: functional
In short: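 B. cereus ATCC 14579 in Mueller-Hinton broth pH 7.4, compounds diluted in DMSO across 12 tubes spanning 100 to 0.05 μg/mL; growth read after 24 h at 27 °C; MIC taken as lowest inhibitory concentration. Disk diffusion screen also run: 6 mm paper disks carrying 300 μg drug in DMSO, 24 h at 27 °C.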

[3] = biological target: Protein kinase C alpha type (Homo sapiens, UniProt P17252); assay: Inhibition of Protein kinase C alpha
In short: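 Recombinant PKC-α, partially purified; protamine sulfate substrate without phosphatidylserine or diacylglycerol; γ-33P incorporation measured by spotting aliquots on P81 paper. Compounds serially diluted 10-fold in DMSO/water 50:50. Two independent experiments; IC50 in μM.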

[4] = system: DNA topoisomerase I (Bos taurus); assay: Inhibition of calf thymus Topoisomerase-I
B16 = assay: Inhibition of murine B16 Melanoma cell proliferation; format: functional, cell-based, Mus musculus
In short: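 Clonogenic assay: B16 melanoma cells (EMEM with 10% FCS, 37 °C, 5% CO2) seeded 200 per dish, attached 20 h, exposed to increasing drug concentrations 24 h, washed, regrown 12 days; methanol-fixed, crystal violet-stained, colonies >50 cells counted. IC50 is concentration giving 50% cloning efficiency versus untreated.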

P388 [5] = assay: Inhibition of P388 murine leukemia cell proliferation; format: functional, cell-based; settings: Mus musculus; in short: as §1

MIC [2] | pIC50 [3] | MIC [4] | pIC50 (B16; b16) | Structure (SMILES) | other results
> 19 µM | < 4.00 | 1.95 µM (≈ 0.978 µg/mL) |  | CO[C@H]1[C@H](O)[C@@H](O)[C@H](n2c3ccccc3c3c4c(c5c6ccccc6[nH]c5c32)C(=O)NC4=O)O[C@@H]1CO | pIC50 (P388 [1]): 5.17; MIC (Bacillus cereus; Bacillus cereus, read-out: MIC): > 97 µM
 | < 4.00 |  |  | CO[C@H]1[C@H](O)[C@@H](O)[C@H](n2c3c(Cl)cccc3c3c4c(c5c6cccc(Cl)c6[nH]c5c32)C(=O)N(C)C4=O)O[C@@H]1CO | pIC50 (P388 [1]): 6.22; MIC (Bacillus cereus; Bacillus cereus, read-out: MIC): > 85 µM; pIC50 (B16; Mus musculus, B16): 6.21
 | < 4.00 | 0.6 µM (≈ 0.309 µg/mL) |  | CO[C@H]1[C@H](O)[C@@H](O)[C@H](n2c3ccccc3c3c4c(c5c6ccccc6[nH]c5c32)C(=O)N(C)C4=O)O[C@@H]1CO | pIC50 (P388 [1]): 6.15; MIC (Bacillus cereus; Bacillus cereus, read-out: MIC): 1.55 µM (≈ 0.799 µg/mL); pIC50 (B16; Mus musculus, B16): 5.97
 | < 4.00 |  | 5.60 | CC(=O)OCC1OC(n2c3ccccc3c3c4c(c5c6ccccc6[nH]c5c32)C(=O)N(C)C4=O)C(OC(C)=O)C(OC(C)=O)C1OC(C)=O (stereo in doubt; 3) [listing 1 of 2 here] | 
> 15 µM |  | > 15 µM |  | CC(=O)OCC1OC(n2c3ccccc3c3c4c(c5c6ccccc6[nH]c5c32)C(=O)N(C)C4=O)C(OC(C)=O)C(OC(C)=O)C1OC(C)=O (stereo in doubt; 3) [listing 2 of 2 here] | 
 |  |  | 4.11 | CC(=O)OCC1OC(n2c3ccccc3c3c4c(c5c6ccccc6[nH]c5c32)C(=O)N(C)C4=O)C(OC(C)=O)C(OC(C)=O)C1OC(C)=O (stereo in doubt; 4) [listing 1 of 2 here] | pIC50 (P388 [1]): < 4.82; MIC (Bacillus cereus; Bacillus cereus, read-out: MIC): > 74 µM
> 15 µM |  | > 15 µM |  | CC(=O)OCC1OC(n2c3ccccc3c3c4c(c5c6ccccc6[nH]c5c32)C(=O)N(C)C4=O)C(OC(C)=O)C(OC(C)=O)C1OC(C)=O (stereo in doubt; 4) [listing 2 of 2 here] | 
> 15 µM |  | > 15 µM |  | CC(=O)OCC1OC(n2c3ccccc3c3c4c(c5c6ccccc6[nH]c5c32)C(=O)N(C)C4=O)C(OC(C)=O)C(OC(C)=O)C1OC(C)=O (stereo in doubt; 5) | 
 | < 4.00 |  | 4.12 | CC(=O)OCC1OC(n2c3ccccc3c3c4c(c5c6ccccc6[nH]c5c32)C(=O)N(C)C4=O)C(OC(C)=O)C(OC(C)=O)C1OC(C)=O (stereo in doubt; 6) [listing 1 of 2 here] | 
> 15 µM |  | > 15 µM |  | CC(=O)OCC1OC(n2c3ccccc3c3c4c(c5c6ccccc6[nH]c5c32)C(=O)N(C)C4=O)C(OC(C)=O)C(OC(C)=O)C1OC(C)=O (stereo in doubt; 6) [listing 2 of 2 here] | 
 | 4.23 |  | 6.28 | CN1C(=O)c2c(c3c4ccccc4n(C4OC(CO)C(O)C(O)C4O)c3c3[nH]c4ccccc4c23)C1=O (stereo in doubt; 7) [listing 1 of 2 here] | pIC50 (P388 [1]): 5.22; MIC (Bacillus cereus; Bacillus cereus, read-out: MIC): 6.2 µM (≈ 3.11 µg/mL)
> 20 µM |  | > 20 µM |  | CN1C(=O)c2c(c3c4ccccc4n(C4OC(CO)C(O)C(O)C4O)c3c3[nH]c4ccccc4c23)C1=O (stereo in doubt; 7) [listing 2 of 2 here] | 
 | < 4.00 |  | 5.48 | CN1C(=O)c2c(c3c4ccccc4n(C4OC(CO)C(O)C(O)C4O)c3c3[nH]c4ccccc4c23)C1=O (stereo in doubt; 8) [listing 1 of 2 here] | MIC (Bacillus cereus): 12.4 µM (≈ 6.22 µg/mL)
> 20 µM |  | 2 µM (≈ 1 µg/mL) |  | CN1C(=O)c2c(c3c4ccccc4n(C4OC(CO)C(O)C(O)C4O)c3c3[nH]c4ccccc4c23)C1=O (stereo in doubt; 8) [listing 2 of 2 here] | 
 | 4.21 |  |  | CN1C(=O)c2c(c3c4ccccc4n(C4OC(CO)C(O)C(O)C4O)c3c3[nH]c4ccccc4c23)C1=O (stereo in doubt; 9) [listing 1 of 2 here] | 
> 20 µM |  | 6 µM (≈ 3.01 µg/mL) |  | CN1C(=O)c2c(c3c4ccccc4n(C4OC(CO)C(O)C(O)C4O)c3c3[nH]c4ccccc4c23)C1=O (stereo in doubt; 9) [listing 2 of 2 here] | 
 | 4.00 |  | 5.27 | CN1C(=O)c2c(c3c4ccccc4n(C4OC(CO)C(O)C(O)C4O)c3c3[nH]c4ccccc4c23)C1=O (stereo in doubt; 10) [listing 1 of 2 here] | 
> 20 µM |  | 0.6 µM (≈ 0.301 µg/mL) |  | CN1C(=O)c2c(c3c4ccccc4n(C4OC(CO)C(O)C(O)C4O)c3c3[nH]c4ccccc4c23)C1=O (stereo in doubt; 10) [listing 2 of 2 here] | 
 | 4.09 |  | 5.32 | CC1OC(n2c3ccccc3c3c4c(c5c6ccccc6[nH]c5c32)C(=O)N(C)C4=O)C(O)C(O)C1O (stereo in doubt; 13) [listing 1 of 2 here] | MIC (Bacillus cereus): 103 µM (≈ 50 µg/mL)
> 20 µM |  | > 20 µM |  | CC1OC(n2c3ccccc3c3c4c(c5c6ccccc6[nH]c5c32)C(=O)N(C)C4=O)C(O)C(O)C1O (stereo in doubt; 13) [listing 2 of 2 here] | 
 | < 4.00 |  |  | CC1OC(n2c3ccccc3c3c4c(c5c6ccccc6[nH]c5c32)C(=O)N(C)C4=O)C(O)C(O)C1O (stereo in doubt; 14) [listing 1 of 2 here] | pIC50 (P388 [1]): 5.21; MIC (Bacillus cereus): 3.1 µM (≈ 1.51 µg/mL); pIC50 (B16; Mus musculus, B16): 5.43
> 20 µM |  | 2 µM (≈ 0.971 µg/mL) |  | CC1OC(n2c3ccccc3c3c4c(c5c6ccccc6[nH]c5c32)C(=O)N(C)C4=O)C(O)C(O)C1O (stereo in doubt; 14) [listing 2 of 2 here] | 
 | < 4.00 |  |  | CO[C@H]1[C@H](O)[C@@H](O)[C@H](n2c3c(Cl)cccc3c3c4c(c5c6cccc(Cl)c6[nH]c5c32)C(=O)NC4=O)O[C@@H]1CO [REBECCAMYCIN] | pIC50 (P388 [5]): 6.30; MIC (Bacillus cereus; Bacillus cereus, read-out: MIC): 10.9 µM (≈ 6.22 µg/mL)
